Screens deposited in PubChem BioAssay by several laboratories.
MDM2 E3 inh: blocks human Mdm2 ubiquitin ligase activity; cell-based MDM2 ubiquitination luciferase reporter, 2 h; 0 = plate control, 100 = twice control, blank-subtracted; signal enhancement, % at 5 µM; hit rate 0.11% among 210,000;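 active = signal enhancement of 30% or more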;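 note: luminescence tracks abundance of the self-degrading MDM2-luciferase fusion protein; higher signal means inhibition of MDM2 E3 ligase activity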
Target sequence (Q00987 whole entry, looked up, the tested form may be a part): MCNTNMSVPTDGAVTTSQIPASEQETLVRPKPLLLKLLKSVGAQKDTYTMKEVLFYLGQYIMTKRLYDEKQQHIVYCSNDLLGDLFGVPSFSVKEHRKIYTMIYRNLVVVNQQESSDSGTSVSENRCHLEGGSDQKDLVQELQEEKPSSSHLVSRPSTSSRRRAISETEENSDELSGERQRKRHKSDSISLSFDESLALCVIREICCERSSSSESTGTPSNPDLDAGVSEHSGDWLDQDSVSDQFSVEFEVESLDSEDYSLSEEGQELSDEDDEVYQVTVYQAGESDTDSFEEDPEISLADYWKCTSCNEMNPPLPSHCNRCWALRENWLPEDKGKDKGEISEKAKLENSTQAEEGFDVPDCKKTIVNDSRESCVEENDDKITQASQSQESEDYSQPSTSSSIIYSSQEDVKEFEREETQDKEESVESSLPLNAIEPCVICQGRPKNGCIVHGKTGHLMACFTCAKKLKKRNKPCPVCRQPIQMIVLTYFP
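Assay system: stable mammalian line carrying autodegrading MDM2–luciferase fusion reporter; Input: 2000 cells in each well; Compound dosing: single-point 5 µM; Schedule: 2 h compound exposure at 37 °C; Signal: SteadyLite luciferase luminescence after 15 min room-temperature reagent incubation; Evaluation: % luminescence enhancement versus blank-corrected plate control mean; Benchmarks: plate controls and plate blanks.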
pCIP destab: lowers stability of the mouse p/CIP coactivator protein | Q05BA5 | F442A p/CIP-EGFP cells, EGFP fluorescence, 16 h | decrease of EGFP signal, % at 10 µM | hit rate 0.01% among 290,000;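 active = EGFP signal decrease of at least 30% at 10 µM or well 3 SD below plate mean, unless failing retest; inactive = the rest, including hits failing retest or dose response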
Hep lipid drop: modulators of hepatic lipid droplet formation; AML12 mouse hepatocytes, oleate lipid droplets, BODIPY imaging; inhibition, % at 6.5 µM; hit rate 0.4% among 240,000;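 active = lipid droplet intensity inhibited by at least 50%, with more than 500 cells counted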
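System: AML12 hepatocytes (mouse). Probe or stimulus: oleic acid at 100 µM to induce lipid droplet formation. Times: overnight treatment with compound plus oleate. Detection: Image-based BODIPY and DAPI two-channel analysis. Evaluation: percent inhibition of filter-corrected integrated lipid droplet intensity per well.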
Of the large screens only hits and unclear results are named; the others gave an inactive call. Many of the other results were omitted from the sample, so hits are more common in it than they were.

O=C(CSc1ccc(-c2ccco2)nn1)NC1CCCC1	MDM2 E3 inh 32
CCCCNC(=O)CC1N=C2c3ccccc3N=C(SCC(=O)Nc3ccc(OC)cc3)N2C1=O (centres undefined)	pCIP destab 46 (no result: Hep lipid drop)
Cc1ccc(CNc2nc(C)nc3sc4c(c23)CCC4)cc1	none (no result: Hep lipid drop)
CCOc1ccccc1NC(=O)c1cccc(NC(=O)C(C)C)c1	none
CCN(CC)S(=O)(=O)c1ccc2oc(C(=O)N3CCCCCC3)c(C)c2c1	pCIP destab 38
CC(=O)c1cccc(N(CC(=O)Nc2ccccc2C(=O)N2CCCC2)S(C)(=O)=O)c1	none (no result: MDM2 E3 inh)
CC(C)(C)c1ccc(S(=O)(=O)Nc2ccc(Cc3ccncc3)cc2)cc1	Hep lipid drop 67
C=C(C)c1cccc(C(C)(C)NC(=O)Nc2cc(C)ccc2OC)c1	none (no result: Hep lipid drop)
CCC(=O)Nc1ccc(NC(=O)c2ccco2)cc1	none (no result: Hep lipid drop)
NC(=O)N/N=C/c1cn(-c2ccccc2)nc1-c1ccccc1	none
C[C@@H](NC(=O)[C@@H]1Cc2ccccc2CN1C(=O)OC(C)(C)C)C(=O)NC1CCCC1	none (no result: MDM2 E3 inh)
Nc1c(Cl)ncnc1N/N=C/c1ccc2ccccc2n1	MDM2 E3 inh 41
Cn1c(=O)cc(OCC(=O)NCc2cccs2)c2ccccc21	MDM2 E3 inh 35
CCCCNc1n[n+](C)c(-c2cccc(C)c2)s1	MDM2 E3 inh 35
Oc1ccc(N2CCN(Cc3c(-c4ccccc4)nc4ccccn34)CC2)cc1	none (no result: MDM2 E3 inh)
Cc1ccc(CNC(=O)CN2C(=O)NC(C)(c3ccccc3Cl)C2=O)cc1 (centres undefined)	none (no result: MDM2 E3 inh)
Cc1ccc(C)c(NC(=O)CS(=O)(=O)c2cccc3nsnc23)c1	none
O=[N+]([O-])c1ccc(/C=C/C2=NN(c3ccccc3)C(c3ccco3)C2)o1 (centres undefined)	Hep lipid drop 54
N#C/C(=C\N1CCOCC1)C(N)=O	none
CC(C)(C)OC(=O)N1CCN(c2ccc(NC(=O)Cn3nnc(-c4ccccc4)n3)cc2)CC1	Hep lipid drop 84
CCOC(=O)COc1ccc(C2CC(C)=NN2c2ccccc2)cc1 (centres undefined)	MDM2 E3 inh 32
C(=C\c1ccco1)/C1=NN(c2ccccc2)C(c2ccco2)C1 (centres undefined)	none
CC(C)CN1C(=O)/C(=C/c2c(N3CCc4ccccc4C3)nc3ccccn3c2=O)SC1=S	Hep lipid drop 120
O=c1[nH]c2cc3c(cc2cc1CN(Cc1nnnn1CC1CCCO1)C1CCCC1)OCO3 (centres undefined)	MDM2 E3 inh 30 (no result: Hep lipid drop)
Cc1ccc(NC(=O)CCC2CC(C)(C)OC2=O)cc1 (centres undefined)	MDM2 E3 inh 31
O=C1C(Cl)=C(Nc2ccc3cn[nH]c3c2)C(=O)c2ccccc21	pCIP destab 59 (no result: MDM2 E3 inh)
O=C1NC2(CCC3(CC2)OCCO3)NN1c1ccc(Cl)cc1	none
Cc1onc(-c2c(F)cccc2Cl)c1C(=O)NC1CCSC1=O (centres undefined)	none
COc1cc2c(cc1CN1CCN(C(=O)c3cc(OC)c(OC)c(OC)c3)CC1)OCO2	none (no result: MDM2 E3 inh)
CCOc1ccccc1NC(=O)CCC(=O)O	none (no result: Hep lipid drop)
Cc1cc(C)c2c(NC(=O)CCl)nn(C)c2n1	none
O=C(Nc1ccccc1)/C(=C/c1ccc([N+](=O)[O-])cc1)NC(=O)c1ccco1	none (no result: MDM2 E3 inh)
O=C(CN1CCSCC1)N/N=C/c1ccc(F)c(F)c1	none
COc1cccc(CNS(=O)(=O)/C=C/c2ccc3c(c2)OCO3)c1	none
C=CCN(C(=O)c1csnn1)C(C(=O)NC1CCCC1)c1ccccc1 (centres undefined)	none (no result: MDM2 E3 inh)
COC(=O)c1cccc(OCC(O)Cn2ccnc2)c1 (centres undefined)	none (no result: Hep lipid drop)
O=C(Nc1nc(-c2ccccn2)cs1)c1ccc(Br)s1	MDM2 E3 inh 45
COc1ccc(CNC(=O)COc2cc(=O)n(C)c3ccccc23)cc1	none
Cc1cccc(/C=N/Nc2cc(N3CCOCC3)nc(N3CCOCC3)n2)c1	Hep lipid drop 130
O=C(Nc1ccc2cn[nH]c2c1)c1c(Cl)cccc1Cl	none
CC1CCC(C(C)C)C(OC(=O)Cn2c(-c3ccc(Br)cc3)[n+](C)c3ccccc32)C1 (centres undefined)	none
O=C(CSc1nc2ccccc2n1Cc1ccc(Cl)cc1)N/N=C/c1ccc(C(=O)O)cc1	none
COC(=O)CCC(=O)NNC(=O)Cc1ccccc1	none
CCc1nn(CC(=O)NCCCN(CC)Cc2ccccc2)c(=O)c2cc3sccc3n12	none
COc1ccc(CN2CCSCC2)c(C)c1C	none (no result: MDM2 E3 inh)
CCC(C(=O)NC1CCCC1)N(C(=O)Cn1nnc(-c2ccc(C)o2)n1)c1ccc(F)cc1 (centres undefined)	none (no result: MDM2 E3 inh)
O=C(CSc1ccc(-c2ccco2)nn1)NC1CCCCC1	none
